Activity calls are given as the source filed them. The rule behind the calls is not given here.
Columns and labels:
Nucleic Acid [1] = assay: Binding constant to poly[d(A-T)] by ethidium bromide displacement; assay type: nucleic-acid assay
Nucleic Acid [2] = assay: Binding constant to poly[d(G-C)] by ethidium bromide displacement; assay type: nucleic-acid assay
L1210 = assay: Concentration to inhibit growth of murine leukemia cells in culture by 50%.; assay type: functional, cell-based; details: Mus musculus
Method in brief: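 Murine L1210 leukemia cells were grown in culture with drug for 40 h. IC50 is the drug concentration, in nM, that inhibits growth by 50%.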

[3] = test system: Lewis lung carcinoma cell line; assay: Percentage increase in lifespan of mice treated at 100 mg/kg/day on days 5, 9, 13 after intravenous up to the toxic dose levels tested; assay type: functional, organism-based; details: Mus musculus
Method in brief: (§1)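 Mice were inoculated intravenously with 10^6 Lewis lung carcinoma cells. Drug was given ip in 30% v/v ethanol/water on days 5, 9 and 13. ILS is the percentage increase in lifespan at the optimal dose, with six animals per group.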

P388 [4] = assay: Percentage increase in lifespan of mice treated at 100 mg/kg/day on days 1, 5, 9 after intravenous inoculation of P388 leukemia cells; assay type: functional, Mus musculus; details: for ILS at 100 mg/kg/day: Mus musculus, P388
[5] = test system: Lewis lung carcinoma cell line; assay: Percentage increase in lifespan of mice treated at 100 mg/kg/day on days 5, 9, 13 after intravenous inoculation of lewis lung carcinoma cells; assay type: functional, Mus musculus
Method in brief: (§2)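 Mice were given 10^6 Lewis lung carcinoma cells intravenously. Drug was dosed intraperitoneally on days 5, 9 and 13 as a solution in 0.1 mL of 30% v/v ethanol/water, with groups of six animals. Read-out was the percentage increase in lifespan of treated tumor-bearing mice.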

P388 [6] = assay: Percentage increase in lifespan of mice treated at 65 mg/kg/day on days 1, 5, 9 after […] up to the toxic dose levels tested; assay type: functional, organism-based; details: Mus musculus
Method in brief: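 Mice were inoculated intraperitoneally with 10^6 P388 leukemia cells. Drug was given ip in 30% v/v ethanol/water on days 1, 5 and 9. ILS is the percentage increase in lifespan of treated over untreated tumor-bearing animals at the optimal dose, with six animals per group. Values above 20% count as significant, and long-term survivors were scored at 50 days.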

P388 [7] = assay: Percentage increase in lifespan of mice treated at 150 mg/kg/day on days 1, 5, 9 after intraperitoneal up to the toxic dose levels tested; details: Mus musculus
P388 [8] = assay: Percentage increase in lifespan of mice treated at 100 mg/kg/day on days 1, 5, 9 after intraperitoneal inoculation of P388 leukemia cells
[9] = test system: Lewis lung carcinoma cell line; assay: Percentage increase in lifespan of mice treated at 65 mg/kg/day on days 5, 9, 13 after intravenous inoculation of lewis lung carcinoma cells; assay type: functional, Mus musculus; method in brief: as §2
Nucleic Acid [10] = assay: Binding constant for poly[d(A-T)] by ethidium bromide displacement; assay type: nucleic-acid assay
Nucleic Acid [11] = assay: Binding constant for poly[d(G-C)] by ethidium bromide displacement; assay type: nucleic-acid assay
[12] = pKa determined in aqueous solutions spectrophotometrically
[13] = test system: Lewis lung carcinoma cell line; assay: Percentage increase in lifespan of mice treated at 65 mg/kg/day on days 5, 9, 13 after intravenous up to the toxic dose levels tested; assay type: functional, organism-based; details: Mus musculus; method in brief: as §1
P388 [14] = assay: Percentage increase in lifespan of mice treated at 65 mg/kg/day on days 1, 5, 9 after intraperitoneal inoculation of P388 leukemia cells
P388 [15] = assay: Percentage increase in lifespan of mice treated at 65 mg/kg/day on days 1, 5, 9 after intraperitoneal up to the toxic dose levels tested; details: Mus musculus
P388 [16] = assay: Percentage increase in lifespan of mice treated at 100 mg/kg/day on days 1, 5, 9 after intraperitoneal up to the toxic dose levels tested; details: Mus musculus
P388 [17] = assay: Percentage increase in lifespan of mice treated at 225 mg/kg/day on days 1, 5, 9 after intraperitoneal inoculation of P388 leukemia cells
P388 [18] = assay: Percentage increase in lifespan of mice treated at 45 mg/kg/day on days 1, 5, 9 after intraperitoneal up to the toxic dose levels tested; details: Mus musculus
[19] = test system: Lewis lung carcinoma cell line; assay: Percentage increase in lifespan of mice treated at 150 mg/kg/day on days 5, 9, 13 after intravenous inoculation of lewis lung carcinoma cells; assay type: functional, Mus musculus; method in brief: as §2

SMILES	Log K (Nucleic Acid [1])	Log K (Nucleic Acid [2])	IC50 (L1210) [nM]	ILS [3]	ILS (P388 [8])	also measured
Br.Br.CN(C)CCNC(=O)c1cccc2ccc(-c3ccc(O)cc3)nc12	6.3	6.48	1280	inactive		ILS (P388 [4]): 22
CN(C)CCNC(=O)c1cccc2ccc(-c3ccccc3)nc12	5.98	5.92				ILS at 100 mg/kg/day ([5]; Mus musculus, Lewis lung carcinoma): 70%; ILS at 100 mg/kg/day (P388 [4]): 91%
CN(C)CCNC(=O)c1cccc2ccc(-c3ccccn3)nc12	5.82	5.85	1640			ILS [5]: 84; ILS (P388 [4]): 73
CN(C)CCNC(=O)c1cccc2ccc(-c3ccccc3Cl)nc12	5.32	5.12	8100			ILS (P388 [6]): inactive
CN(C)CCCCCNC(=O)c1cccc2ccc(-c3ccccc3)nc12	5.9	5.73	1300	inactive		ILS (P388 [6]): inactive
CN(C)CCNC(=O)c1cccc2ccc(-c3ccc4ccccc4c3)nc12	7	7.35	860			ILS (P388 [7]): inactive
CN(C)CCCNC(=O)c1cccc2ccc(-c3ccccc3)nc12	5.9	5.62	1140	inactive		ILS at 100 mg/kg/day (P388 [4]): 71%
CN(C)CCNC(=O)c1cccc2ccc(-c3ccc(Br)cc3)nc12	6.63	6.68	600	inactive	72	
CN(C)CCNC(=O)c1cccc2ccc(-c3ccncc3)nc12	5.82	6.32	170			ILS [9]: 191
CC(=O)Nc1ccc(-c2ccc3cccc(C(=O)NCCN(C)C)c3n2)cc1			600			Log K (Nucleic Acid [10]): 6.49; ILS (P388 [6]): inactive; Log K (Nucleic Acid [11]): 7.07
CN(C)CCNC(=O)c1cccc2ccc(-c3ccc(Cl)cc3)nc12	6.08	5.99	1170		52	ILS [9]: 45; pKa [12]: 2.42
CN(C)CCNC(=O)c1cccc2ccc(-c3cccc(Cl)c3)nc12	6.05	6.47	1200			ILS [13]: inactive; ILS (P388 [14]): 40
CN(C)CCNC(=O)c1cccc2ccc(-c3ccc([N+](=O)[O-])cc3)nc12	6.28	6.13	290			ILS [9]: 85; ILS (P388 [4]): 58
O=C(NCCNCCO)c1cccc2ccc(-c3ccccc3)nc12	6.22	6.31	36			ILS [13]: inactive; ILS (P388 [15]): inactive
O=C(NCCN1CCOCC1)c1cccc2ccc(-c3ccccc3)nc12	6.12	5.61	44			ILS (P388 [15]): inactive
CN(C)CCNC(=O)c1cccc2ccc(-c3ccc(C(F)(F)F)cc3)nc12	6.64	6.72	2100	inactive		ILS (P388 [16]): inactive
CN(C)CCCCNC(=O)c1cccc2ccc(-c3ccccc3)nc12	6.19	5.89	680		93	
COc1ccc(-c2ccc3cccc(C(=O)NCCN(C)C)c3n2)cc1	6.4	6.27	1290	inactive		ILS (P388 [4]): 42; pKa [12]: 3.28
COc1cccc(-c2ccc3cccc(C(=O)NCCN(C)C)c3n2)c1	6.3	6.41	860			ILS (P388 [17]): 46
CN(C)CCNC(=O)c1cccc2ccc(-c3cccnc3)nc12	5.81	6.09	840		58	ILS [5]: 55
CN(C)CCNC(=O)c1cccc2ccc(-c3ccc(NS(C)(=O)=O)cc3)nc12	6.04	6.22	1330			ILS (P388 [18]): inactive
CN(C)CCNC(=O)c1cccc2ccc(-c3ccc(F)cc3)nc12	6.74	6.66	730	inactive	24	
CN(C)CCNC(=O)c1cccc2ccc(-c3ccc(I)cc3)nc12	6.8	6.87	400	inactive	48	
CN(C)CCNC(=O)c1cccc2ccc(-c3ccc(-c4ccccc4)cc3)nc12	6.88	6.96	1290			ILS (P388 [7]): inactive
CN(C)CCNC(=O)c1cccc2ccc(-c3ccc(S(C)(=O)=O)cc3)nc12	5.68		5800	inactive	29	
CN(C)CCNC(=O)c1cccc2ccc(-c3ccc(N)cc3)nc12	6.42	6.96	200		28	ILS [19]: 59
